From ChEMBL document CHEMBL4814034, “Discovery of N-amido-phenylsulfonamide derivatives as novel microsomal prostaglandin E2 synthase-1 (mPGES-1) inhibitors” (Bioorg Med Chem Lett, 2021)

Key:
[1] = target: T1, Prostaglandin E synthase (Mus musculus, UniProt Q9JM51); experiment: Inhibition of mPGES-1 in mouse RAW264.7 cells assessed as reduction in LPS-stimulated PGE2 production; format: cell-based
T1 sequence (Q9JM51 whole entry): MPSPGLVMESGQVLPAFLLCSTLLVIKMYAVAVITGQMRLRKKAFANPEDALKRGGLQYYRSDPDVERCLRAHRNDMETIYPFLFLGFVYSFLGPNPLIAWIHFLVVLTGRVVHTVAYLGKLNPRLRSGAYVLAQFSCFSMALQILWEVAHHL

[2] = Metabolic stability in dog liver microsomes assessed as parent compound remaining at 1 uM incubated for 30 mins in presence of NADPH by LC-MS/MS analysis; format: ADME, Canis lupus familiaris, Microsome; conditions: read-out: Stabilty
Method in brief: (§1)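 Single-point metabolic stability in mouse, rat, dog and human liver microsomes. Compound at 1.0 µM incubated with 1.0 mg/mL protein at 37 °C for 30 min; % parent remaining reported.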

[3] = Stability in human plasma assessed as parent compound remaining at 10 uM after 30 mins by UPLC-MS analysis; format: ADME, cell-free; conditions: read-out: Stabilty
Method in brief: (§2)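 Compounds at 10 µM incubated in human or rat plasma; % remaining after 30 min reported.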

[4] = target: CYP2C19 (Homo sapiens, UniProt P33261); experiment: Inhibition of CYP2C19 in human liver microsomes assessed as enzyme remaining activity at 10 uM using mephenytoin as substrate incubated for 20 mins in presence of NADPH by LC-MS/MS analysis relative to control; format: ADME; conditions: probe mephenytoin, read-out: Activity
Method in brief: (§3)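 CYP1A2, 2C9, 2C19, 2D6 and 3A4 activities measured with each compound at 10 µM; result given as % of control activity.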

[5] = target: CYP2D6 (Homo sapiens, UniProt P10635); experiment: Inhibition of CYP2D6 in human liver microsomes assessed as enzyme remaining activity at 10 uM using bufuralol as substrate incubated for 20 mins in presence of NADPH by LC-MS/MS analysis relative to control; format: ADME; conditions: probe bufuralol, read-out: Activity; method in brief: as §3
[6] = Metabolic stability in mouse liver microsomes assessed as parent compound remaining at 1 uM incubated for 30 mins in presence of NADPH by LC-MS/MS analysis; format: ADME, Microsome; conditions: read-out: Stabilty; method in brief: as §1
[7] = target: T2, CYP1A2 (Homo sapiens, UniProt P05177); experiment: Inhibition of CYP1A2 in human liver microsomes assessed as enzyme remaining activity at 10 uM using phenacetin as substrate incubated for 20 mins in presence of NADPH by LC-MS/MS analysis relative to control; format: ADME; conditions: probe phenacetin, read-out: Activity; method in brief: as §3
T2 sequence (P05177 whole entry): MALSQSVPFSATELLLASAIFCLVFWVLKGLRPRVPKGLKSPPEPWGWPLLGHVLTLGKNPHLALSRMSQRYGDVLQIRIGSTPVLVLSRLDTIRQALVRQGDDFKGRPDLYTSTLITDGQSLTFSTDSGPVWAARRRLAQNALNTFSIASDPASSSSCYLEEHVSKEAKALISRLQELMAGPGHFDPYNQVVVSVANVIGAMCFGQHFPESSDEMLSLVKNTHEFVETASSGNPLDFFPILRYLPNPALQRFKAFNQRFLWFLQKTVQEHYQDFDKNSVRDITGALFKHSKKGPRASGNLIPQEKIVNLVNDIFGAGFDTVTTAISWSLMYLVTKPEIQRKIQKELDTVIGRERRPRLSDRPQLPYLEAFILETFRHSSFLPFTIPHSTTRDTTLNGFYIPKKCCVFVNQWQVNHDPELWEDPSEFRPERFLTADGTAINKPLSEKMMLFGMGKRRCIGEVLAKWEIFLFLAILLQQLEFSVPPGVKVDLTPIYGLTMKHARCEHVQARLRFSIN

[8] = target: T3, Prostaglandin E synthase (Homo sapiens, UniProt O14684); experiment: Inhibition of mPGES-1 in human A549 cells assessed as reduction in IL-1beta stimulated PGE2 production incubated for 24 hrs by EIA; format: cell-based
T3 sequence (O14684 whole entry): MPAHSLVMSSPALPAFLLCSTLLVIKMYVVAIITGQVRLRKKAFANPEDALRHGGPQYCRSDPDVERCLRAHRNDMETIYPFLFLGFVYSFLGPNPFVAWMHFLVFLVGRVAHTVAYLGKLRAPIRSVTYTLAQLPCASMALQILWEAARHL

[9] = system: A549; experiment: Cytotoxicity against human A549 cells assessed as cell viability incubated for 24 hrs in presence of IL-1beta by MTT assay; format: cell-based; conditions: a549, 24 h
Method in brief: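 A549 cells exposed to compounds at 1 µM with interleukin-1β (1 ng/mL) for 24 h; viability read by MTT assay.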

[10] = Stability in rat plasma assessed as parent compound remaining at 10 uM after 30 mins by UPLC-MS analysis; format: ADME, cell-free; conditions: read-out: Stabilty; method in brief: as §2
[11] = Metabolic stability in rat liver microsomes assessed as parent compound remaining at 1 uM incubated for 30 mins in presence of NADPH by LC-MS/MS analysis; format: ADME, Microsome; conditions: read-out: Stabilty; method in brief: as §1
[12] = target: Voltage-gated inwardly rectifying potassium channel KCNH2 (Homo sapiens, UniProt Q12809); experiment: Binding affinity to human ERG
[13] = Metabolic stability in human liver microsomes assessed as parent compound remaining at 1 uM incubated for 30 mins in presence of NADPH by LC-MS/MS analysis; format: ADME, Microsome; conditions: read-out: Stabilty; method in brief: as §1
[14] = target: CYP3A4 (Homo sapiens, UniProt P08684); experiment: Inhibition of CYP3A4 in human liver microsomes assessed as enzyme remaining activity at 10 uM using testosterone as substrate incubated for 20 mins in presence of NADPH by LC-MS/MS analysis relative to control; format: ADME; conditions: probe testosterone, read-out: Activity; method in brief: as §3
[15] = target: CYP2C9 (Homo sapiens, UniProt P11712); experiment: Inhibition of CYP2C9 in human liver microsomes assessed as enzyme remaining activity at 10 uM using diclofenac as substrate incubated for 20 mins in presence of NADPH by LC-MS/MS analysis relative to control; format: ADME; conditions: probe diclofenac, read-out: Activity; method in brief: as §3
[16] = target: T3, Prostaglandin E synthase; experiment: Inhibition of mPGES-1 activity in IL-1beta stimulated human A549 cells microsomes assessed as reduction in PGE2 production preincubated for 15 mins followed by PGH2 addition and measured after 1 mins by EIA; parameters: species or system Microsome
Method in brief: (§4)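 Cell-free mPGES-1 assay using microsomal preparation from IL-1β-stimulated A549 cells. Preincubated with compounds or DMSO vehicle for 15 min on ice, then reacted 1 min with substrate. PGE2 production measured by EIA kit. Remaining activity expressed as % of control, mean ± SDs (n = 3).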

[17] = target: T3, Prostaglandin E synthase; experiment: Inhibition of mPGES-1 activity in IL-1beta stimulated human A549 cells by cell-free assay; method in brief: as §4
[18] = Selectivity index, ratio of IC50 for inhibition of mPGES-1 in human A549 cells assessed as reduction in IL-1beta stimulated PGI2 production to IC50 for inhibition of mPGES-1 in human A549 cells assessed as reduction in IL-1 beta stimulated PGE2 production
[19] = target: T4, Prostaglandin E synthase (Homo sapiens) (UniProt O14684); experiment: Potency index, ratio of MK886 IC50 to test compound IC50 for inhibition of mPGES-1 in human A549 cells microsomes; conditions: Microsome
T4 sequence (whole entry): T3 sequence (O14684 whole entry)

CYP3A4, sequence (P08684 whole entry): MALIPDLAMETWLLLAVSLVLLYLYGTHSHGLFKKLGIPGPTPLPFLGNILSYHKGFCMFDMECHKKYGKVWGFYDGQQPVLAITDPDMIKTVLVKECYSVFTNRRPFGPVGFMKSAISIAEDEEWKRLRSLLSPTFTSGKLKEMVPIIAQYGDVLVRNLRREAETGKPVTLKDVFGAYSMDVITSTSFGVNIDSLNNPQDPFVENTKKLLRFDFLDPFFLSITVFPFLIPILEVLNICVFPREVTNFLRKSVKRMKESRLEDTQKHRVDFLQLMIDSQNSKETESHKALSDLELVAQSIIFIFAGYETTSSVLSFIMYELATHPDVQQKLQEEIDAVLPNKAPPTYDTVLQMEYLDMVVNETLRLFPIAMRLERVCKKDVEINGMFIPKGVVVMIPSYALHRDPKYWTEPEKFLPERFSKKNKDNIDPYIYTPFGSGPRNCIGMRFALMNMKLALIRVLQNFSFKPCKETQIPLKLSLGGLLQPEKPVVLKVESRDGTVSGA
Voltage-gated inwardly rectifying potassium channel KCNH2, sequence (Q12809 whole entry): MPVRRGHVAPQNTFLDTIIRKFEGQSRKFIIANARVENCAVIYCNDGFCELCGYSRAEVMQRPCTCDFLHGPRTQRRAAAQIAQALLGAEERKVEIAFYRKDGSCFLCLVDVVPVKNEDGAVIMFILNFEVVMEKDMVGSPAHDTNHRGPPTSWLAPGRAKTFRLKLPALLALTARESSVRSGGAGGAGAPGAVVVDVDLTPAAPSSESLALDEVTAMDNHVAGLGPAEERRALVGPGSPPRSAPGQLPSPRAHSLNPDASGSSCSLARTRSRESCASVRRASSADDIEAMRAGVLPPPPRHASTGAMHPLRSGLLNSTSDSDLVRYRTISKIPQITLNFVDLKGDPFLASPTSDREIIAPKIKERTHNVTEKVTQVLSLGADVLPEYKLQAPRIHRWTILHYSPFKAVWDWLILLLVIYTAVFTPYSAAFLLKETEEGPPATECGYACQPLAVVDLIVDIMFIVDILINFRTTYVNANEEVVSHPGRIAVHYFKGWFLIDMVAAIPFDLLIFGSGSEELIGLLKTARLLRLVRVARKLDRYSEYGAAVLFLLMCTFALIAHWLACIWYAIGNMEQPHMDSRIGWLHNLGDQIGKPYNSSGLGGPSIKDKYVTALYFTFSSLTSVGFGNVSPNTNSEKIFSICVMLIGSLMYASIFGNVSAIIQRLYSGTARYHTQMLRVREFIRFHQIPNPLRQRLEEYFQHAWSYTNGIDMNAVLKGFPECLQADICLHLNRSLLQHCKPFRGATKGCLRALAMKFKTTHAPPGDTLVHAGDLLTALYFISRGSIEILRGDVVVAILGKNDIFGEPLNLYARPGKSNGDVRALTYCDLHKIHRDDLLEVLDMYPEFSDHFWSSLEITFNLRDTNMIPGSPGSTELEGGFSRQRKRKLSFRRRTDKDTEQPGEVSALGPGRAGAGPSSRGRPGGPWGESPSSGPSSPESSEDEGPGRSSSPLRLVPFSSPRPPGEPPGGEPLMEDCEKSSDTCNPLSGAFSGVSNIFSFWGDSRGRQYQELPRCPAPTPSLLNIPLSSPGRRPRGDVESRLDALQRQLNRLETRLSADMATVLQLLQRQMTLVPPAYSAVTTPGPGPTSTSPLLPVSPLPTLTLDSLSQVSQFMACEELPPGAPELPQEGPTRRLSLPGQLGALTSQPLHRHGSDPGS
CYP2D6, sequence (P10635 whole entry): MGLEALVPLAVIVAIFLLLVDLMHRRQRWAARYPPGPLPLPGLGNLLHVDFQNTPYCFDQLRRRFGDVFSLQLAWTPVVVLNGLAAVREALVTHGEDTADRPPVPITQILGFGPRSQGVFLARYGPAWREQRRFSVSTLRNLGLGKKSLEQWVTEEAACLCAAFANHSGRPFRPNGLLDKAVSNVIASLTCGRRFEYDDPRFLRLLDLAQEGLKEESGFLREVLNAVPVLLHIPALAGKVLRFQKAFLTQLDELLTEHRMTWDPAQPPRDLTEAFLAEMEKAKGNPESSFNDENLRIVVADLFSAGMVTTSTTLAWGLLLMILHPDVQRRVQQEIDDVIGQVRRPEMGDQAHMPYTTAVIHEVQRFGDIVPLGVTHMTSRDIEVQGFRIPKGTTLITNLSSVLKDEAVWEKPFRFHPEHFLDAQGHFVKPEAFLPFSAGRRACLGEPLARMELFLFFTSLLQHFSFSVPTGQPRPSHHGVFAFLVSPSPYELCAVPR
CYP2C19, sequence (P33261 whole entry): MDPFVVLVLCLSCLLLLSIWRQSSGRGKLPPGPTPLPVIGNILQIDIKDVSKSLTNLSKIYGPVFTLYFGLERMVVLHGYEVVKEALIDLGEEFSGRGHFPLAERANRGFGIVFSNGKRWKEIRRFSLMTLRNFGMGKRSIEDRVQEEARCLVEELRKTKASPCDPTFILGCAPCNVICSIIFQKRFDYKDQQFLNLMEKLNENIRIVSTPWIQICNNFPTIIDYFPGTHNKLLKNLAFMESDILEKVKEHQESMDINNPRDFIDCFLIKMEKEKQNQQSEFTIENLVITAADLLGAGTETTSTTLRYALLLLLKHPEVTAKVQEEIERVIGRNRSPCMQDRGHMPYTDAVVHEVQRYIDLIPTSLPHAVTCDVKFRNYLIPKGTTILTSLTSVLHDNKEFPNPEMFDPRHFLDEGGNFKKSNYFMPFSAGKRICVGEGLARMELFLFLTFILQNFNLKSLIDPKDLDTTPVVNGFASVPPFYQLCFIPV
CYP2C9, sequence (P11712 whole entry): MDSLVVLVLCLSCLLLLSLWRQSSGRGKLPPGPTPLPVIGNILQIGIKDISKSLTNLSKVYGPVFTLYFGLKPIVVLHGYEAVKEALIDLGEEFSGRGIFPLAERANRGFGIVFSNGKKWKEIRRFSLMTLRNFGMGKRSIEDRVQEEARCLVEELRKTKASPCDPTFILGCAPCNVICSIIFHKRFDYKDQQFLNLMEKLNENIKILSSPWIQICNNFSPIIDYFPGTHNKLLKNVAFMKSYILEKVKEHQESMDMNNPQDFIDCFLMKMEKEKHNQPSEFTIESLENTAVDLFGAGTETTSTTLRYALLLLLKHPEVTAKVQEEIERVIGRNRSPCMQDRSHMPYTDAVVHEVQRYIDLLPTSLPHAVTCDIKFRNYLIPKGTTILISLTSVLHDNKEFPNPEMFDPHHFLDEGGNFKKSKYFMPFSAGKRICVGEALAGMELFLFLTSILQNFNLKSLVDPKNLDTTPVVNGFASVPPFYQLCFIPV

Row | Structure (SMILES) | IC50 [1] | remaining at 0.5 h, 1 µM [2] | remaining at 0.5 h, 10 µM [3] | activity at 20 min, 10 µM [4] | activity at 20 min, 10 µM [5] | remaining at 0.5 h, 1 µM [6] | activity at 20 min, 10 µM [7] | IC50 [8] | remaining at 0.5 h, 10 µM [10] | remaining at 0.5 h, 1 µM [11] | remaining at 0.5 h, 1 µM [13] | activity at 20 min, 10 µM [14] | activity at 20 min, 10 µM [15] | IC50 [16] | IC50 [17] | Activity [9] | IC50 [12] | Ratio IC50 [18] | Ratio IC50 [19]
1 | O=C(Oc1ccc(OCc2ccccc2)cc1)N(Nc1ccccc1)S(=O)(=O)c1ccc(Cl)cc1 | 60 nM | 48.5% | < 1% | 77.9% | 57.1% | 42.2% | 75.7% | 190 nM | < 1% | 16.3% | 66.6% | 73.6% | 88.4% | 610 nM | – | > 1 µM | 9.6 µM | – | –
2 | O=C(Nc1ccc(OCCCCc2ccccc2)cc1)N(Cc1ccccc1)S(=O)(=O)c1ccc(Cl)cc1 | – | 86.4% | 45% | 8.7% | 98.8% | 79% | 69.4% | 240 nM | 1.3% | 74.5% | > 100% | 92.5% | 99.9% | 490 nM | – | > 1 µM | > 10 µM | 4 | 8
3 | CC(C)c1ccc2c(c1)c(SC(C)(C)C)c(CC(C)(C)C(=O)O)n2Cc1ccc(Cl)cc1 | – | – | – | – | – | – | – | – | – | – | – | – | – | – | – | > 1 µM | – | – | –
4 | O=C(Nc1ccc(OCc2ccccc2)cc1)N(Cc1ccccc1)S(=O)(=O)c1ccc(Cl)cc1 | – | – | – | – | – | – | – | 610 nM | – | – | – | – | – | > 30000 nM | – | > 1 µM | – | – | –

The next lines start with results.

Row | IC50 [1] | remaining at 0.5 h, 1 µM [2] | remaining at 0.5 h, 10 µM [3] | activity at 20 min, 10 µM [4] | activity at 20 min, 10 µM [5] | remaining at 0.5 h, 1 µM [6] | activity at 20 min, 10 µM [7] | IC50 [8] | remaining at 0.5 h, 10 µM [10] | remaining at 0.5 h, 1 µM [11] | remaining at 0.5 h, 1 µM [13] | activity at 20 min, 10 µM [14] | activity at 20 min, 10 µM [15] | IC50 [16] | IC50 [17] | Structure (SMILES) | Activity [9] | IC50 [12] | Ratio IC50 [18] | Ratio IC50 [19]
5 | 340 nM | 37.7% | > 100% | 56.9% | > 100% | 53.4% | 99.4% | 160 nM | 2.1% | 44.1% | 44.9% | > 100% | 97% | – | 7.37 µM | O=C(Oc1ccc(OCc2ccccc2)cc1)N(Cc1ccccc1)S(=O)(=O)c1ccc(Cl)cc1 | > 1 µM | 5.2 µM | 8 | –
6 | – | – | – | – | – | – | – | 150 nM | – | – | – | – | – | > 30000 nM | – | O=C(Oc1ccc(OCc2ccccc2)cc1)N(Nc1cccc(Cl)c1)S(=O)(=O)c1ccc(Cl)cc1 | > 1 µM | – | – | –
